pEC50: −log10 of the molar value.
test system: Hepatitis C virus; assay: Antiviral activity against Hepatitis C virus genotype 1b infected in human HuH7 cells assessed as inhibition of virus induced cytopathic effect after 24 hrs by MTS assay; format: functional, organism-based, Hepacivirus hominis; details: Huh-7, 24 h

Question: With `C=C[C@@]1(c2ccc3c(N)ncnn23)O[C@H](CO)[C@@H](O)[C@H]1O` as the molecule, how does the pEC50 read?
Answer: The pEC50 was under 4.05.

Question: With `C#C[C@@]1(c2ccc3c(N)ncnn23)O[C@H](CO)[C@@H](O)[C@H]1O` as the molecule, how does the pEC50 read?
Answer: The pEC50 was under 4.05.

Question: With `CC(C)(C)C(=O)SCCOP(=O)(OCCSC(=O)C(C)(C)C)OC[C@H]1O[C@@](C#N)(c2ccc3c(N)ncnn23)[C@H](O)[C@@H]1O` as the molecule, how does the pEC50 read?
Answer: Its pEC50 is 7.07.

Question: With `CC(C)(C)C(=O)SCCOP(=O)(OCCSC(=O)C(C)(C)C)OC[C@H]1O[C@@](C)(c2ccc3c(N)ncnn23)[C@H](O)[C@@H]1O` as the molecule, how does the pEC50 read?
Answer: The pEC50 was 7.11.

Question: With `C=C[C@@]1(c2ccc3c(N)ncnn23)O[C@H](COP(=O)(OCCSC(=O)C(C)(C)C)OCCSC(=O)C(C)(C)C)[C@@H](O)[C@H]1O` as the molecule, how does the pEC50 read?
Answer: The pEC50 was 5.46.

Question: With `C#C[C@@]1(c2ccc3c(N)ncnn23)O[C@H](COP(=O)(OCCSC(=O)C(C)(C)C)OCCSC(=O)C(C)(C)C)[C@@H](O)[C@H]1O` as the molecule, how does the pEC50 read?
Answer: Its pEC50 is 5.22.

test system: dengue virus type 2; assay: Antiviral activity against Dengue virus type 2 New Guinea C infected in african green monkey Vero E6 cells assessed as inhibition of virus induced cytopathic effect after 24 hrs by MTS assay; format: functional, organism-based; details: not given

Question: With `C=C[C@@]1(c2ccc3c(N)ncnn23)O[C@H](CO)[C@@H](O)[C@H]1O` as the molecule, how does the pEC50 read?
Answer: Its pEC50 is under 4.52.

Question: With `C#C[C@@]1(c2ccc3c(N)ncnn23)O[C@H](CO)[C@@H](O)[C@H]1O` as the molecule, how does the pEC50 read?
Answer: Its pEC50 is under 4.52.

test system: West Nile virus; assay: Antiviral activity against West nile virus NY99 infected in african green monkey Vero cells assessed as inhibition of virus induced cytopathic effect after 24 hrs by MTS assay; format: functional, organism-based; details: NY-99, Vero

Question: With `C=C[C@@]1(c2ccc3c(N)ncnn23)O[C@H](CO)[C@@H](O)[C@H]1O` as the molecule, how does the pEC50 read?
Answer: The pEC50 was under 4.52.

Question: With `C#C[C@@]1(c2ccc3c(N)ncnn23)O[C@H](CO)[C@@H](O)[C@H]1O` as the molecule, how does the pEC50 read?
Answer: Its pEC50 is under 4.52.

test system: Influenza A virus; assay: Antiviral activity against Influenza A virus H3N2 infected in MDCK cells assessed as inhibition of virus induced cytopathic effect after 24 hrs by MTS assay; format: functional, organism-based; details: not given

Question: With `C=C[C@@]1(c2ccc3c(N)ncnn23)O[C@H](CO)[C@@H](O)[C@H]1O` as the molecule, how does the pEC50 read?
Answer: The pEC50 was under 4.52.

Question: With `C#C[C@@]1(c2ccc3c(N)ncnn23)O[C@H](CO)[C@@H](O)[C@H]1O` as the molecule, how does the pEC50 read?
Answer: The pEC50 was under 4.52.

test system: Human respirovirus 3; assay: Antiviral activity against Parainfluenza 3 C 243 infected in african green monkey Vero cells assessed as inhibition of virus induced cytopathic effect after 24 hrs by MTS assay; format: functional, organism-based; details: Human respirovirus 3, C 243, Vero

Question: With `C=C[C@@]1(c2ccc3c(N)ncnn23)O[C@H](CO)[C@@H](O)[C@H]1O` as the molecule, how does the pEC50 read?
Answer: The pEC50 was under 4.52.

Question: With `C#C[C@@]1(c2ccc3c(N)ncnn23)O[C@H](CO)[C@@H](O)[C@H]1O` as the molecule, how does the pEC50 read?
Answer: The pEC50 was under 4.52.

test system: SARS-CoV; assay: Antiviral activity against SARS coronavirus Toronto-2 infected in african green monkey Vero cells assessed as inhibition of virus induced cytopathic effect after 24 hrs by MTS assay; format: functional, organism-based; details: Severe acute respiratory syndrome-related coronavirus, Toronto-2, Vero

Question: With `C=C[C@@]1(c2ccc3c(N)ncnn23)O[C@H](CO)[C@@H](O)[C@H]1O` as the molecule, how does the pEC50 read?
Answer: The pEC50 was 4.85.

Question: With `C#C[C@@]1(c2ccc3c(N)ncnn23)O[C@H](CO)[C@@H](O)[C@H]1O` as the molecule, how does the pEC50 read?
Answer: Its pEC50 is under 4.52.

test system: not listed separately; assay: Antiviral activity against Coxsackievirus A7 infected in human MRC5 cells assessed as inhibition of virus induced cytopathic effect after 24 hrs by MTS assay; format: functional, cell-based; details: Enterovirus A, MRC5, 24 h
In short: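 Cytoprotection (CPE) assay in MRC-5 cells infected with Coxsackie A strain A7 or A21. MTS dye reduction read out both protection from virus-induced CPE and compound cytotoxicity, giving EC50 and CC50.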

Question: With `C=C[C@@]1(c2ccc3c(N)ncnn23)O[C@H](CO)[C@@H](O)[C@H]1O` as the molecule, how does the pEC50 read?
Answer: The pEC50 was under 4.52.

Question: With `C#C[C@@]1(c2ccc3c(N)ncnn23)O[C@H](CO)[C@@H](O)[C@H]1O` as the molecule, how does the pEC50 read?
Answer: The pEC50 was under 4.52.

test system: Coxsackievirus A21; assay: Antiviral activity against Coxsackievirus A21 infected in human MRC5 cells assessed as inhibition of virus induced cytopathic effect after 24 hrs by MTS assay; format: functional, organism-based; details: Enterovirus C, MRC5, 24 h
In short: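 EC50 taken from a cytoprotection (CPE) assay. Protection of virus-infected host cells is read out by MTS dye reduction. The Coxsackie A assay uses MRC-5 cells with strain A7 or A21.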

Question: With `C=C[C@@]1(c2ccc3c(N)ncnn23)O[C@H](CO)[C@@H](O)[C@H]1O` as the molecule, how does the pEC50 read?
Answer: Its pEC50 is under 4.52.

Question: With `C#C[C@@]1(c2ccc3c(N)ncnn23)O[C@H](CO)[C@@H](O)[C@H]1O` as the molecule, how does the pEC50 read?
Answer: Its pEC50 is under 4.52.

test system: Vero; assay: Cytotoxicity against african green monkey Vero cells by MTS assay; format: cell-based; details: chlorocebus sabaeus
In short: (§1)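 CC50 measured in the uninfected host cells used in each CPE assay. Compound cytotoxicity is read out by MTS dye reduction.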

Question: With `C=C[C@@]1(c2ccc3c(N)ncnn23)O[C@H](CO)[C@@H](O)[C@H]1O` as the molecule, how does the CC50 read?
Answer: Its CC50 is over 30 µM.

Question: With `C#C[C@@]1(c2ccc3c(N)ncnn23)O[C@H](CO)[C@@H](O)[C@H]1O` as the molecule, how does the CC50 read?
Answer: The CC50 was over 30 µM.

test system: Vero; assay: Cytotoxicity against african green monkey Vero E6 cells by MTS assay; format: cell-based; details: chlorocebus sabaeus; in short: as §1

Question: For `C=C[C@@]1(c2ccc3c(N)ncnn23)O[C@H](CO)[C@@H](O)[C@H]1O`, which CC50 is on record?
Answer: The CC50 was over 30 µM.

Question: For `C#C[C@@]1(c2ccc3c(N)ncnn23)O[C@H](CO)[C@@H](O)[C@H]1O`, which CC50 is on record?
Answer: Its CC50 is over 30 µM.

test system: not listed separately; assay: (§2) Cytotoxicity against human HuH7 cells by MTS assay; format: cell-based, Huh-7; details: HuH7 cells

Question: Which CC50 does the source give for `C=C[C@@]1(c2ccc3c(N)ncnn23)O[C@H](CO)[C@@H](O)[C@H]1O` here?
Answer: Its CC50 is over 89 µM.

Question: For `C#C[C@@]1(c2ccc3c(N)ncnn23)O[C@H](CO)[C@@H](O)[C@H]1O`, which CC50 is on record?
Answer: Its CC50 is over 89 µM.

test system: Huh-7; assay: as §2; format: cell-based; details: huh-7

Question: With `CC(C)(C)C(=O)SCCOP(=O)(OCCSC(=O)C(C)(C)C)OC[C@H]1O[C@@](C#N)(c2ccc3c(N)ncnn23)[C@H](O)[C@@H]1O` as the molecule, how does the CC50 read?
Answer: Its CC50 is 3.2 µM.

Question: For `CC(C)(C)C(=O)SCCOP(=O)(OCCSC(=O)C(C)(C)C)OC[C@H]1O[C@@](C)(c2ccc3c(N)ncnn23)[C@H](O)[C@@H]1O`, which CC50 is on record?
Answer: The CC50 was 0.73 µM.

Question: With `C=C[C@@]1(c2ccc3c(N)ncnn23)O[C@H](COP(=O)(OCCSC(=O)C(C)(C)C)OCCSC(=O)C(C)(C)C)[C@@H](O)[C@H]1O` as the molecule, how does the CC50 read?
Answer: Its CC50 is 12 µM.

Question: With `C#C[C@@]1(c2ccc3c(N)ncnn23)O[C@H](COP(=O)(OCCSC(=O)C(C)(C)C)OCCSC(=O)C(C)(C)C)[C@@H](O)[C@H]1O` as the molecule, how does the CC50 read?
Answer: Its CC50 is 26 µM.

test system: MRC5; assay: Cytotoxicity against human MRC5 cells by MTS assay; format: cell-based; details: not given; in short: as §1

Question: For `C=C[C@@]1(c2ccc3c(N)ncnn23)O[C@H](CO)[C@@H](O)[C@H]1O`, which CC50 is on record?
Answer: The CC50 was over 30 µM.

Question: With `C#C[C@@]1(c2ccc3c(N)ncnn23)O[C@H](CO)[C@@H](O)[C@H]1O` as the molecule, how does the CC50 read?
Answer: Its CC50 is over 30 µM.

test system: MDCK; assay: Cytotoxicity against dog MDCK cells by MTS assay; format: cell-based, Canis lupus familiaris; details: not given; in short: as §1

Question: With `C=C[C@@]1(c2ccc3c(N)ncnn23)O[C@H](CO)[C@@H](O)[C@H]1O` as the molecule, how does the CC50 read?
Answer: Its CC50 is over 30 µM.

Question: For `C#C[C@@]1(c2ccc3c(N)ncnn23)O[C@H](CO)[C@@H](O)[C@H]1O`, which CC50 is on record?
Answer: Its CC50 is over 30 µM.

test system: not listed separately; assay: Selectivity ratio of CC50 for human HuH7 cells to EC50 for Hepatitis C virus genotype 1b; format: ADME, cell-based, Huh-7; details: read-out: Ratio CC50/EC50
In short: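 Anti-HCV EC50 was measured in a subgenomic HCV replicon cell assay, and CC50 was measured in the host cells of the same assay. The selectivity index was calculated as CC50/EC50.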

Question: For `CC(C)(C)C(=O)SCCOP(=O)(OCCSC(=O)C(C)(C)C)OC[C@H]1O[C@@](C#N)(c2ccc3c(N)ncnn23)[C@H](O)[C@@H]1O`, which selectivity ratio is on record?
Answer: The selectivity ratio was 40.

Question: With `CC(C)(C)C(=O)SCCOP(=O)(OCCSC(=O)C(C)(C)C)OC[C@H]1O[C@@](C)(c2ccc3c(N)ncnn23)[C@H](O)[C@@H]1O` as the molecule, how does the selectivity ratio read?
Answer: The selectivity ratio was under 10.

Question: Which selectivity ratio does the source give for `C=C[C@@]1(c2ccc3c(N)ncnn23)O[C@H](COP(=O)(OCCSC(=O)C(C)(C)C)OCCSC(=O)C(C)(C)C)[C@@H](O)[C@H]1O` here?
Answer: Its selectivity ratio is under 10.

Question: With `C#C[C@@]1(c2ccc3c(N)ncnn23)O[C@H](COP(=O)(OCCSC(=O)C(C)(C)C)OCCSC(=O)C(C)(C)C)[C@@H](O)[C@H]1O` as the molecule, how does the selectivity ratio read?
Answer: Its selectivity ratio is under 10.
